Data on 25 compounds can be found in ChEMBL document CHEMBL3853297, “Synthesis and biological evaluation of 4-(2-fluorophenoxy)-3,3'-bipyridine derivatives as potential c-met inhibitors” (Eur J Med Chem, 2016).

Test [1] is described as follows: Cytotoxicity against human MKN45 cells after 72 hrs by MTT assay. The conditions noted are these: MKN-45, 72 h.
A short description of test [2]: Cytotoxicity against human A549 cells after 72 hrs by MTT assay. The following applies: A549, 72 h. For orientation: Tetrazolium assays rely on reduction of a dye to a coloured formazan, in cell work by metabolically active cells.
Test [3] can be described thus: Cytotoxicity against human HT-29 cells after 72 hrs by MTT assay. The format is functional, cell-based. The following applies: HT-29, 72 h. The procedure, abridged:
(§1)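 Cells grown in MEM with 10% FBS; about 4×10^3 cells per well of 96-well plate, 24 h at 37 °C, 5% CO2, then test compounds at indicated final concentrations for 72 h. Each tested three times; IC50 as mean ± SD.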

Test [4] in a line: Cytotoxicity against human MDA-MB-231 cells after 72 hrs by MTT assay. In kind it is functional, cell-based. The following applies: MDA-MB-231, 72 h. The procedure, abridged: as §1

A word on the IC50: it is the concentration at which inhibition is half-maximal. A lower IC50 goes with greater potency in that assay. On to `O=C(Nc1ccc(Oc2ccncc2-c2cccnc2)c(F)c1)c1nn(-c2ccc(F)cc2)c(=O)c2ccccc12`, for which the IC50 was 320 nM in test [1], 820 nM in test [2] and 990 nM in test [3].

Regarding `O=C(Nc1ccc(Oc2ccncc2-c2cccnc2)c(F)c1)C1=NN(c2ccc(F)c(F)c2)c2ccccc2S1(=O)=O`, the half-maximal inhibitory concentration (IC50) in test [1] was determined as 90 nM; in test [4], 0.034 µM; in test [2] it was 1300 nM; in test [3], 1550 nM.

`O=C(Nc1ccc(Oc2ccncc2-c2cccnc2)c(F)c1)c1ccnn(-c2ccc(F)cc2)c1=O`: the IC50 in test [1] is 3120 nM; in test [4], 5.2 µM; in test [2], 2880 nM; in test [3], 4770 nM.

As to `COc1ccc(-n2nc(C(=O)Nc3ccc(Oc4ccncc4-c4cccnc4)c(F)c3)c(=O)n(C)c2=O)c(OC)c1`, the IC50 turned out to be 2820 nM in test [1], 3.27 µM in test [4], 890 nM in test [2] and 890 nM in test [3].

As for `Cn1cc(-c2ccc(F)cc2)cc(C(=O)Nc2ccc(Oc3ccncc3-c3cccnc3)c(F)c2)c1=O`, the IC50 amounted to 7100 nM in test [1], 11.9 µM in test [4], 8300 nM in test [2] and 11200 nM in test [3].

Consider `O=C(Nc1ccc(Oc2ccncc2-c2cccnc2)c(F)c1)c1nn(-c2cccc(F)c2)c(=O)c2ccccc12`, for which the IC50 in test [1] was 27 nM; in test [4], 0.072 µM; in test [2], 1750 nM; in test [3], 410 nM.

With `COc1ccc(Nc2cc(Nc3ccc(Oc4ccncc4-c4cccnc4)c(F)c3)ncn2)cc1`, the IC50 in test [1] worked out at 1010 nM; in test [2] it was 2140 nM; in test [3] it was 4110 nM.

With `Cn1cc(-c2ccccc2)cc(C(=O)Nc2ccc(Oc3ccncc3-c3cccnc3)c(F)c2)c1=O`, the IC50 in test [1] amounted to 5400 nM; in test [4], 9.5 µM; in test [2], 7600 nM; in test [3], 7420 nM.

For `Cn1c(=O)c(C(=O)Nc2ccc(Oc3ccncc3-c3cccnc3)c(F)c2)nn(-c2cccc(C(F)(F)F)c2)c1=O`, the IC50 in test [1] turned out to be 1950 nM; in test [4], 3.98 µM; in test [2] it was 460 nM; in test [3], 510 nM.

With `Cn1c(=O)c(C(=O)Nc2ccc(Oc3ccncc3-c3cccnc3)c(F)c2)nn(-c2ccc(F)c(Cl)c2)c1=O`, the IC50 in test [1] turned out to be 10100 nM; in test [4], 11.3 µM; in test [2] it was 12500 nM; in test [3], 4780 nM.

On to `Fc1ccc(Nc2cc(Nc3ccc(Oc4ccncc4-c4cccnc4)c(F)c3)ncn2)cc1`, for which the IC50 was determined as 160 nM in test [1], 14.1 µM in test [4], 710 nM in test [2] and 330 nM in test [3].

For `Cn1c(=O)c(C(=O)Nc2ccc(Oc3ccncc3-c3cccnc3)c(F)c2)nn(-c2ccccc2F)c1=O`, the half-inhibitory concentration (IC50) in test [1] is 4780 nM; in test [4] it was 6.76 µM; in test [2], 610 nM; in test [3], 2100 nM.

For the compound `Cn1c(=O)c(C(=O)Nc2ccc(Oc3ccncc3-c3cccnc3)c(F)c2)nn(-c2ccc(Cl)cc2)c1=O`, the half-maximal inhibitory concentration (IC50) was 1600 nM in test [1], 3.22 µM in test [4], 930 nM in test [2] and 440 nM in test [3].

Turning to `Fc1ccc(Nc2cc(Nc3ccc(Oc4ccncc4-c4cccnc4)c(F)c3)ncn2)cc1F`, the IC50 was 80 nM in test [1], 6.77 µM in test [4], 7630 nM in test [2] and 2320 nM in test [3].

Turning to `O=C(Nc1ccc(Oc2ccncc2-c2cccnc2)c(F)c1)c1ccnn(-c2ccc(Cl)cc2)c1=O`, the IC50 worked out at 4230 nM in test [1], 4.84 µM in test [4], 6560 nM in test [2] and 4560 nM in test [3].

Consider `Cn1c(=O)c(C(=O)Nc2ccc(Oc3ccncc3-c3cccnc3)c(F)c2)nn(-c2c(Cl)cccc2Cl)c1=O`, for which the IC50 worked out at 3930 nM in test [1], 9.69 µM in test [4], 720 nM in test [2] and 780 nM in test [3].

For the compound `O=C(Nc1ccc(Oc2ccncc2-c2cccnc2)c(F)c1)c1nn(-c2ccccc2)c(=O)c2ccccc12`, the IC50 was 90 nM in test [1], 8.2 µM in test [4], 7900 nM in test [2] and 1240 nM in test [3].

In the case of `Fc1cc(Nc2cc(Nc3cccc(Cl)c3)ncn2)ccc1Oc1ccncc1-c1cccnc1`, the IC50 in test [1] turned out to be 30 nM; in test [4], 0.09 µM; in test [2], 180 nM; in test [3] it was 690 nM.

On to `O=C(Nc1ccc(Oc2ccncc2-c2cccnc2)c(F)c1)c1nn(-c2ccc(Cl)cc2)c(=O)c2ccccc12`, for which the 50% inhibitory concentration (IC50) in test [1] is 430 nM; in test [2], 1020 nM; in test [3] it was 710 nM.

In the case of `COc1ccc(-n2nc(C(=O)Nc3ccc(Oc4ccncc4-c4cccnc4)c(F)c3)c3ccccc3c2=O)cc1`, the IC50 in test [1] is 740 nM; in test [4], 10.4 µM; in test [2], 6800 nM.

Regarding `Fc1cc(Nc2cc(Nc3ccc(Cl)cc3)ncn2)ccc1Oc1ccncc1-c1cccnc1`, the half-inhibitory concentration (IC50) in test [1] came out at 240 nM; in test [2], 1610 nM; in test [3], 980 nM.

In the case of `O=C(Nc1ccc(Oc2ccncc2-c2cccnc2)c(F)c1)C1=NN(c2cccc(F)c2)c2ccccc2S1(=O)=O`, the IC50 in test [1] was 3 nM; in test [4], 0.01 µM; in test [2], 900 nM; in test [3] it was 430 nM.

With `COc1cc(Nc2cc(Nc3ccc(Oc4ccncc4-c4cccnc4)c(F)c3)ncn2)cc(OC)c1`, the IC50 in test [1] was 1750 nM; in test [4] it was 4.24 µM; in test [2], 560 nM; in test [3], 1130 nM.

In the case of `Fc1cc(Nc2cc(Nc3ccccc3)ncn2)ccc1Oc1ccncc1-c1cccnc1`, the IC50 was 6300 nM in test [1], 2.74 µM in test [4], 410 nM in test [2] and 880 nM in test [3].

Turning to `O=C(Nc1ccc(Oc2ccncc2-c2cccnc2)c(F)c1)C1=NN(c2ccccc2C(F)(F)F)c2ccccc2S1(=O)=O`, the IC50 was determined as 27 nM in test [1], 0.046 µM in test [4], 120 nM in test [2] and 190 nM in test [3].
